The subject of one data set is Haemophilus influenzae. Kind of data set: Antibacterial activity against Haemophilus influenzae HI3542. The class given is functional. To be noted: HI-3542.
Data set [1] deals with Streptococcus pneumoniae. Kind of data set: Antibacterial activity against Streptococcus pneumoniae SV1. Type of data set: functional.
In a further data set the test system is Moraxella catarrhalis. Nature of the data set: Antibacterial activity against Moraxella catarrhalis BC-3531. The class given is functional.
Data set [2] deals with Staphylococcus aureus. Kind of data set: Antibacterial activity against Staphylococcus aureus UC76. The class given is functional.
The subject of data set [3] is Streptococcus pneumoniae. Nature of the data set: Antibacterial activity against fluoroquinolone resistance Streptococcus pneumoniae SP3765. The class given is functional.
The subject of data set [4] is Staphylococcus aureus. Nature of the data set: Antibacterial activity against Staphylococcus aureus SA2552. Type of data set: functional.
A short description of data set [5]: Volume of distribution in rat at 1 mg/kg, iv. The class given is ADME, organism-based. The following applies: in vivo, read-out: Vdss. Details: dose 1 mg/kg, route intravenous.
Data set [6] in a line: Clearance in rat at 1 mg/kg, iv. To be noted: in vivo. Details: dose 1 mg/kg, route intravenous. Type of data set: ADME, organism-based.
Data set [7] deals with Voltage-gated inwardly rectifying potassium channel KCNH2 (Homo sapiens, UniProt Q12809). Nature of the data set: Displacement of [3H]dofetilide from human ERG by fliter binding assay.
Chain of Voltage-gated inwardly rectifying potassium channel KCNH2 (Q12809 whole entry): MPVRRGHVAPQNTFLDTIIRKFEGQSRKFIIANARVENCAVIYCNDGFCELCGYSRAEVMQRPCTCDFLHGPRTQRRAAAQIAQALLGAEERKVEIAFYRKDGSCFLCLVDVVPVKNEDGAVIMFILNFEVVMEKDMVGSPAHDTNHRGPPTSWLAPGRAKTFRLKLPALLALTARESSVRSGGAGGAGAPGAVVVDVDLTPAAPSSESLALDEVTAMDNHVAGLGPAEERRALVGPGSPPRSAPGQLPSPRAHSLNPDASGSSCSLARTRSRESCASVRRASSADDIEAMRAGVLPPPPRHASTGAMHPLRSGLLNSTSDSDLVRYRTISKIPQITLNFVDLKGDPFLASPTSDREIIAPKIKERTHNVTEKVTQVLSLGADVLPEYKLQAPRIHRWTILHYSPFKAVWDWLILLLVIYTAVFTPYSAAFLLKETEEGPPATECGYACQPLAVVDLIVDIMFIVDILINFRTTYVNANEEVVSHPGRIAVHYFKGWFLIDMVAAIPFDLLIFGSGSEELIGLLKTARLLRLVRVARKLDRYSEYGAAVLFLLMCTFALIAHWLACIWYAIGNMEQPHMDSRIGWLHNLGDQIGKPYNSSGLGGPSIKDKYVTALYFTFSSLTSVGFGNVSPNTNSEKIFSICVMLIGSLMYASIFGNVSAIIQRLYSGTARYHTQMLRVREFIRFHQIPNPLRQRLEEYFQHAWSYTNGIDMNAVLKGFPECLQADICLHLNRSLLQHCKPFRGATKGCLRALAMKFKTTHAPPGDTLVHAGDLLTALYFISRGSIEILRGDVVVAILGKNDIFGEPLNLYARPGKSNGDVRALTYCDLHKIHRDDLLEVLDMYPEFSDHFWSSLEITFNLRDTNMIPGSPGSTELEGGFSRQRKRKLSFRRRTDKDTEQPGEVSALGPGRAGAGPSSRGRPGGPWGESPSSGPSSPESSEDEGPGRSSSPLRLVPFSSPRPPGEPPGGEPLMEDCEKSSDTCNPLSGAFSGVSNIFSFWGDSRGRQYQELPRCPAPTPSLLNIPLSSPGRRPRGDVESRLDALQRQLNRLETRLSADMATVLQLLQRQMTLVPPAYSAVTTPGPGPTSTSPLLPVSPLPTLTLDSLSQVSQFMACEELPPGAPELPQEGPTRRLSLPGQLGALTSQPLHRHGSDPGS
The subject of a further data set is Rattus norvegicus. Nature of the data set: AUC in rat at 1 mg/kg, iv. The class given is ADME, organism-based, Plasma. Details: dose 1 mg/kg, route intravenous. The following applies: in vivo.
The nature of data set [8]: Bioavailability in rat at 5 mg/kg, po. Type of data set: ADME, organism-based. To be noted: in vivo.
Data set [9] in a line: Cmax in rat at 5 mg/kg, po. The class given is ADME, organism-based. Details: dose 5 mg/kg, route oral. The following applies: in vivo.
The nature of data set [10]: Half life in rat at 1 mg/kg, iv. The class given is ADME, organism-based. Details: dose 1 mg/kg, route intravenous. To be noted: in vivo.
The target in another data set is hERG (KCNH2) (Homo sapiens, UniProt Q12809). Nature of the data set: Displacement of [3H]dofetilide from human ERG at 300 uM. The following applies: probe [3H]dofetilide. Put shortly: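 Radioligand filter-binding assay measuring displacement of [3H]-dofetilide from the hERG channel, run as in a patent protocol.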
Chain of hERG (KCNH2) (Q12809 whole entry): as above
On the technique in general: In a radioligand displacement assay an active substance lowers the binding of a labelled ligand.

The clearance is the rate of elimination divided by the concentration. The Ki is a dissociation constant, usually derived from enzyme kinetics or from competition with a known ligand. Usually bioavailability stands for the share of a dose that reaches the circulation, judged against a reference dose that is usually intravenous. A higher bioavailability goes with good availability. The term Cmax denotes the peak of the concentration-time curve. The term half-life denotes the time needed for the level to fall by half in the phase considered. A high value points to slow loss. What is called inhibition is the change of the read-out against control, counted positive when it falls. A high value points to a strong effect.

Molecules are shown by their SMILES. Values after ≈ are worked out from the molar mass of the structure shown. Bounds are passed on as bounds.

Consider `COc1c(N2CC[C@@H]([C@H](C)N)C2)c(F)cc2c(=O)c(C(=O)O)cn(C3CC3)c12`, for which the MIC was found to be 0.004 µg/mL (≈ 0.0103 µM) against Haemophilus influenzae; 0.004 µg/mL (≈ 0.0103 µM) against Streptococcus pneumoniae [1]; 0.015 µg/mL (≈ 0.0385 µM) against Moraxella catarrhalis; 0.002 µg/mL (≈ 0.00514 µM) in the data set on Staphylococcus aureus [2]; 0.03 µg/mL (≈ 0.077 µM) with Streptococcus pneumoniae [3]; 0.008 µg/mL (≈ 0.0205 µM) with Staphylococcus aureus [4].
As to `CN[C@@H](CC#N)[C@@H]1CCN(c2c(F)cc3c(=O)c(C(=O)O)cn(C4CC4)c3c2OC)C1`, the MIC was 0.03 µg/mL (≈ 0.07 µM) in the data set on Haemophilus influenzae; 0.06 µg/mL (≈ 0.14 µM) in the data set with Streptococcus pneumoniae [1]; 0.06 µg/mL (≈ 0.14 µM) in the data set on Moraxella catarrhalis; 0.008 µg/mL (≈ 0.0187 µM) in the data set on Staphylococcus aureus [2]; 0.5 µg/mL (≈ 1.17 µM) with Streptococcus pneumoniae [3]; 0.06 µg/mL (≈ 0.14 µM) against Staphylococcus aureus [4]. Besides, the Vd in data set [5] amounted to 1.8 L/kg. This molecule also had a clearance in data set [6] of 19 mL/min/kg. Also, the Ki in data set [7] was greater than 150 µM. For the same molecule, in the data set with Rattus norvegicus, the AUC came to 4.4 ug/hr.ml. The bioavailability in data set [8] is 53%. Also, in data set [9], the Cmax stood at 1400 ng/mL. Moreover, the half-life in data set [10] was 2.4 h. At hERG (KCNH2), this molecule registered an inhibition at 300 µM of 9%.
Take `COc1c(N2CC[C@@H](CNCCC#N)C2)ccc2c(=O)c(C(=O)O)cn(C3CC3)c12`: the MIC in the data set with Haemophilus influenzae turned out to be 0.25 µg/mL (≈ 0.609 µM); against Streptococcus pneumoniae [1], 0.125 µg/mL (≈ 0.305 µM); against Moraxella catarrhalis, 1 µg/mL (≈ 2.44 µM); in the data set on Staphylococcus aureus [2], 0.03 µg/mL (≈ 0.0731 µM); with Streptococcus pneumoniae [3], 2 µg/mL (≈ 4.87 µM); against Staphylococcus aureus [4], 0.25 µg/mL (≈ 0.609 µM).
Regarding `COc1c(N2CC[C@@H]([C@H](C)N)C2)ccc2c(=O)c(C(=O)O)cn(C3CC3)c12`, the MIC turned out to be 0.125 µg/mL (≈ 0.337 µM) against Haemophilus influenzae; 0.015 µg/mL (≈ 0.0404 µM) against Streptococcus pneumoniae [1]; 0.06 µg/mL (≈ 0.162 µM) with Moraxella catarrhalis; 0.008 µg/mL (≈ 0.0215 µM) in the data set with Staphylococcus aureus [2]; 0.125 µg/mL (≈ 0.337 µM) against Streptococcus pneumoniae [3]; 0.03 µg/mL (≈ 0.0808 µM) in the data set with Staphylococcus aureus [4].
Regarding `COc1c(N2CC[C@@H]([C@@H](N)CC#N)C2)ccc2c(=O)c(C(=O)O)cn(C3CC3)c12`, the MIC against Haemophilus influenzae was 0.06 µg/mL (≈ 0.151 µM); with Streptococcus pneumoniae [1] it was 0.03 µg/mL (≈ 0.0757 µM); in the data set with Moraxella catarrhalis, 0.125 µg/mL (≈ 0.315 µM); in the data set on Staphylococcus aureus [2] it was 0.008 µg/mL (≈ 0.0202 µM); with Streptococcus pneumoniae [3] it was 0.5 µg/mL (≈ 1.26 µM); in the data set with Staphylococcus aureus [4], 0.06 µg/mL (≈ 0.151 µM). The Vd in data set [5] was 0.5 L/kg. This molecule showed a clearance in [6] of 16 mL/min/kg. The Ki in [7] is greater than 150 µM. For the same molecule, in the data set on Rattus norvegicus, the AUC was determined as 5.2 ug/hr.ml. In data set [8], this molecule had a bioavailability of 22%. Besides, the Cmax in data set [9] is 1400 ng/mL. This molecule also gave a half-life in data set [10] of 1.8 h. For the same molecule, at 300 µM the inhibition on hERG (KCNH2) was 30%.
For the molecule `Cc1c(N2CC[C@@H]([C@H](C)N)C2)c(F)cc2c(=O)c(C(=O)O)cn(C3CC3)c12`, the MIC with Haemophilus influenzae came out at 0.004 µg/mL (≈ 0.0107 µM); in the data set on Streptococcus pneumoniae [1], 0.002 µg/mL (≈ 0.00536 µM); with Moraxella catarrhalis, 0.015 µg/mL (≈ 0.0402 µM); in the data set with Staphylococcus aureus [2] it was 0.002 µg/mL (≈ 0.00536 µM); against Streptococcus pneumoniae [3] it was 0.03 µg/mL (≈ 0.0803 µM); with Staphylococcus aureus [4], 0.03 µg/mL (≈ 0.0803 µM).
Regarding `Cc1c(N2CC[C@@H]([C@H](C)NCCC#N)C2)c(F)cc2c(=O)c(C(=O)O)cn(C3CC3)c12`, the MIC was determined as 0.03 µg/mL (≈ 0.0703 µM) against Haemophilus influenzae; 0.008 µg/mL (≈ 0.0188 µM) against Streptococcus pneumoniae [1]; 0.015 µg/mL (≈ 0.0352 µM) in the data set on Moraxella catarrhalis; 0.002 µg/mL (≈ 0.00469 µM) in the data set with Staphylococcus aureus [2]; 0.06 µg/mL (≈ 0.141 µM) against Streptococcus pneumoniae [3]; 0.008 µg/mL (≈ 0.0188 µM) in the data set on Staphylococcus aureus [4]. The Ki in [7] stood at 72 µM.
For the molecule `CC1COc2c(N3CC[C@@H]([C@H](C)NCCC#N)C3)c(F)cc3c(=O)c(C(=O)O)cn1c23` (stereo not given in full), the MIC with Haemophilus influenzae was determined as 0.06 µg/mL (≈ 0.14 µM); in the data set with Streptococcus pneumoniae [1], 0.06 µg/mL (≈ 0.14 µM); with Moraxella catarrhalis it was 0.125 µg/mL (≈ 0.292 µM); in the data set on Staphylococcus aureus [2], 0.015 µg/mL (≈ 0.035 µM); against Streptococcus pneumoniae [3], 0.25 µg/mL (≈ 0.583 µM); with Staphylococcus aureus [4] it was 0.03 µg/mL (≈ 0.07 µM). In data set [7], this molecule had an inhibition constant Ki greater than 150 µM. This molecule also displayed an inhibition at 300 µM at hERG (KCNH2) of 10%.
Regarding `CN[C@@H](CC#N)[C@@H]1CCN(c2c(F)cc3c(=O)c(C(=O)O)cn4c3c2OCC4C)C1` (stereo not given in full), the MIC against Haemophilus influenzae was found to be 0.03 µg/mL (≈ 0.0724 µM); with Streptococcus pneumoniae [1] it was 0.125 µg/mL (≈ 0.302 µM); in the data set on Moraxella catarrhalis it was 0.25 µg/mL (≈ 0.603 µM); with Staphylococcus aureus [2], 0.06 µg/mL (≈ 0.145 µM); with Streptococcus pneumoniae [3], 2 µg/mL (≈ 4.83 µM); against Staphylococcus aureus [4], 0.125 µg/mL (≈ 0.302 µM). This molecule also gave a Ki in data set [7] greater than 150 µM. Also, 300 µM produced 19% inhibition on hERG (KCNH2).
`Cc1c(N2CC(C)(CN)C2)c(F)cc2c(=O)c(C(=O)O)cn(C3CC3)c12`: the MIC was determined as 0.015 µg/mL (≈ 0.0417 µM) in the data set with Haemophilus influenzae; 0.06 µg/mL (≈ 0.167 µM) with Streptococcus pneumoniae [1]; 0.06 µg/mL (≈ 0.167 µM) with Moraxella catarrhalis; 0.06 µg/mL (≈ 0.167 µM) against Staphylococcus aureus [2]; 2 µg/mL (≈ 5.56 µM) in the data set with Streptococcus pneumoniae [3]; 0.06 µg/mL (≈ 0.167 µM) against Staphylococcus aureus [4]. The Vd in data set [5] worked out at 2.5 L/kg. Moreover, in data set [6], the clearance was 33 mL/min/kg. The molecule further returned an AUC in the data set on Rattus norvegicus of 2.5 ug/hr.ml. Besides, in data set [8], the bioavailability worked out at 18%. For the same molecule, in data set [9], the peak level (Cmax) was 300 ng/mL. The molecule also had a half-life in [10] of 1.3 h.
For the molecule `Cc1c(N2CC(C)(CNCCC#N)C2)c(F)cc2c(=O)c(C(=O)O)cn(C3CC3)c12`, the MIC with Haemophilus influenzae worked out at 0.06 µg/mL (≈ 0.145 µM); in the data set on Streptococcus pneumoniae [1], 0.125 µg/mL (≈ 0.303 µM); in the data set with Moraxella catarrhalis, 0.125 µg/mL (≈ 0.303 µM); in the data set on Staphylococcus aureus [2] it was 0.03 µg/mL (≈ 0.0727 µM); against Streptococcus pneumoniae [3] it was 2 µg/mL (≈ 4.85 µM); against Staphylococcus aureus [4], 0.03 µg/mL (≈ 0.0727 µM). In [7], this molecule gave a Ki greater than 150 µM. On hERG (KCNH2), this molecule yielded an inhibition at 300 µM of 18%.
